Data as given in the RNAGym collection of RNA variant scans (doi:10.1126/science.aae0568).
This sample holds only a part of the variants without activity.

B1: tRNA (parent)
chain: GUUCCGUUGGCGUAAUGGUAACGCGUCUCCCUCCUAAGGAGAAGACUGCGGGUUCGAGUCCCGUACGGAACG

Variants of: B1
Assay: yeast fitness relative to wild type (ratio to wild type); higher = fitter; tRNA-Arg(CCU), competitive growth, 37 C, YPD
In short: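 Changes in genotype frequencies gave Darwinian fitness relative to wild type. Frequencies were read by 100-nucleotide paired-end sequencing of gene amplicons before and after pooled Saccharomyces cerevisiae strains, carrying tRNA-Arg(CCU) gene variants at the native locus, were competed in YPD at 37°C for 24 hours in six replicates. A genotype was kept only with ≥ 100 starting reads, and estimates < 0.5 were set to 0.5.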

Variant | yeast fitness
GUUCCGUUGGCGUAAUGGUAACGCGUCUCCCUCCUAAGGAGAAGACUGCGGGUUCGAGUCCCGUACGUAACG [G68U] | 1.02
GUUCCGUUGGCGUAAUGGUAACGCGUCUCCCUCCUAAGGAGAAGACUGCGGGUUCGAGUCCCGUACGCAACG [G68C] | 0.968
GUUCCGUUGGCGUAAUGGUAACGCGUCUCCCUCCUAAGGAGAAGACUGCGGGUUCGAGUCCCGUACGUGACG [G68U A69G] | 0.998
GUUCCGUUGGCGUAAUGGUAACGCGUCUCCCUCCUAAGGAGAAGACUGCGGGUUCGAGUCCCGUACGGUCCG [A69U A70C] | 1.04
GUUCCGUUGGCGUAAUGGUAACGCGUCUCCCUCCUAAGGAGAAGACUGCGGGUUCGAGUCCCGUACGCCACG [G68C A69C] | 0.786
GUUCCGUUGGCGUAAUGGUAACGCGUCUCCCUCCUAAGGAGAAGACUGCGGGUUCGAGUCCCGUACGCGACG [G68C A69G] | 0.945
GUUCCGUUGGCGUAAUGGUAACGCGUCUCCCUCCUAAGGAGAAGACUGCGGGUUCGAGUCCCGUACGCUACG [G68C A69U] | 0.711
GUUCCGUUGGCGUAAUGGUAACGCGUCUCCCUCCUAAGGAGAAGACUGCGGGUUCGAGUCCCGUACGCACCG [G68C A70C] | 0.837
GUUCCGUUGGCGUAAUGGUAACGCGUCUCCCUCCUAAGGAGAAGACUGCGGGUUCGAGUCCCGUACGGAUCG [A70U] | 1.02
GUUCCGUUGGCGUAAUGGUAACGCGUCUCCCUCCUAAGGAGAAGACUGCGGGUUCGAGUCCCGUACGGAGCG [A70G] | 0.999
GUUCCGUUGGCGUAAUGGUAACGCGUCUCCCUCCUAAGGAGAAGACUGCGGGUUCGAGUCCCGUACGGACCG [A70C] | 1.04
GUUCCGUUGGCGUAAUGGUAACGCGUCUCCCUCCUAAGGAGAAGACUGCGGGUUCGAGUCCCGUACGGCUCG [A69C A70U] | 1.05
GUUCCGUUGGCGUAAUGGUAACGCGUCUCCCUCCUAAGGAGAAGACUGCGGGUUCGAGUCCCGUACGGCGCG [A69C A70G] | 1.02
GUUCCGUUGGCGUAAUGGUAACGCGUCUCCCUCCUAAGGAGAAGACUGCGGGUUCGAGUCCCGUACGGCCCG [A69C A70C] | 0.982
GUUCCGUUGGCGUAAUGGUAACGCGUCUCCCUCCUAAGGAGAAGACUGCGGGUUCGAGUCCCGUACGGGUCG [A69G A70U] | 0.99
